Laboratory results as given in ChEMBL document CHEMBL4265978, “In search of constrained FTY720 and phytosphingosine analogs as dual acting anticancer agents targeting metabolic and epigenetic pathways” (Eur J Med Chem, 2018).
Blank lines part the entries; values can stand above or below the compound they belong to. Active and inactive are the calls of the source. The rule behind the calls is not given here.

Key:
FL5.12 [1] = assay: Cytotoxicity against mouse FL5.12 cells after 48 hrs by DAPI or propidium iodide staining-based flow cytometric analysis; type: functional, cell-based; settings: FL5.12, 48 h
How it was run: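 FL5.12 (murine hematopoietic, IL-3-dependent) cells treated at 25,000/mL; viability read at 48 h by DAPI or propidium iodide dye exclusion on flow cytometry. IC50 fitted, reported with 95% confidence interval.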

FL5.12 [2] = assay: Downregulation of CD98 expression in mouse FL5.12 cells at 10 uM after 3 hrs by DAPI staining-based FACS analysis relative to control; type: functional
How it was run: (§1)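 FL5.12 cells plated at 225-250,000/mL and treated 3 h. 150-200,000 cells stained in triplicate on ice for 30 min with PE-anti-mouse CD98, with PE rat IgG2a κ as isotype control. Read by flow cytometry, gated on viable cells (DAPI exclusion or scatter). Loss given as mean of at least 2 biological replicates.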

FL5.12 [3] = assay: Downregulation of CD98 expression in mouse FL5.12 cells at 40 uM after 3 hrs by DAPI staining-based FACS analysis relative to control; type: functional; how it was run: as §1
FL5.12 [4] = assay: Cytotoxicity against mouse FL5.12 cells assessed as vacuole formation at 40 uM after 3 hrs by […]; type: functional, cell-based
How it was run: (§2)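 FL5.12 cells treated at 200,000/mL for 3 h, then imaged at 100× by brightfield/DIC. At least 5 images per condition, at least 2 biological replicates. Two researchers scored each replicate independently: 0 no vacuoles, + some cells, ++ most cells with at least 1 vacuole, +++ all cells heavily vacuolated.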

FL5.12 [5] = assay: Cytotoxicity against mouse FL5.12 cells assessed as vacuole formation at 10 uM after 3 hrs by […]; type: functional, cell-based; how it was run: as §2
[6] = target: Histone deacetylase (Homo sapiens) (UniProt Q13547+O15379+Q9UBN7+Q92769+Q9UQL6+Q8WUI4+Q9BY41+Q96DB2+P56524+Q9UKV0+Q969S8); assay: Inhibition of HDAC in human HeLa cell extract at 10 to 20 uM after 15 to 30 mins by COLOR DE LYS-based colorimetric method; type: protein assay
How it was run: (§3)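 Recombinant HDAC1 or HeLa extract incubated with acetylated lysine substrate at 37°C for 15-30 min. Developer then added: 10-15 min at 37°C with absorbance at 405 nm (colorimetric kit), or 15 min at RT with fluorescence at ex 355/em 460 nm, corrected using ± trichostatin A.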

FL5.12 [7] = assay: Cytotoxicity against mouse FL5.12 cells assessed as vacuole formation at 2.5 uM after 3 hrs by […]; type: functional, cell-based; how it was run: as §2
FL5.12 [8] = assay: Downregulation of CD98 expression in mouse FL5.12 cells at 2.5 uM after 3 hrs by DAPI staining-based FACS analysis relative to control; type: functional; how it was run: as §1
[9] = target: Histone deacetylase 1 (Homo sapiens) (UniProt Q13547); assay: Inhibition of human recombinant HDAC1 at 20 uM after 15 to 30 mins by COLOR DE LYS-based colorimetric method; how it was run: as §3
Histone deacetylase 1 (Homo sapiens), sequence (Q13547 whole entry): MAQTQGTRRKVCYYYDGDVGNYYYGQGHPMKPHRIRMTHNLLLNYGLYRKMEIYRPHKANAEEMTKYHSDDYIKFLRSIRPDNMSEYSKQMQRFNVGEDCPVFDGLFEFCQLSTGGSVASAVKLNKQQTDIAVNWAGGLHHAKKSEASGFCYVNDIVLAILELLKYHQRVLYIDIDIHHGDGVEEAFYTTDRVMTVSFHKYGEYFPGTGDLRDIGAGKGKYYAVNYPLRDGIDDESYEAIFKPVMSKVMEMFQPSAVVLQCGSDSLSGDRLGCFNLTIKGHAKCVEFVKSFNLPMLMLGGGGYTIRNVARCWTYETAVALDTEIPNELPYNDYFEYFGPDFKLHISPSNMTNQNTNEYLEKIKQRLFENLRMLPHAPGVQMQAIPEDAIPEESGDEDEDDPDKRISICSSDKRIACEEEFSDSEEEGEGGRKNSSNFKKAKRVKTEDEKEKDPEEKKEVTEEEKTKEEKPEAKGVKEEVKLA

inhibition [6]: inactive
SMILES: CCCCCCCCc1ccc(CC(=O)[C@@H]2C[C@@H](OP(=O)(O)O)CN2)cc1.Cl
IC50 (FL5.12 [1]): 25 µM
Activity (FL5.12 [2]): 3%
Activity (FL5.12 [3]): 0%
Activity (FL5.12 [4]): inactive
Activity (FL5.12 [5]): inactive

SMILES: CCCCCCCCc1ccc(C(=O)[C@@H]2C[C@@H](OP(=O)(O)O)CN2)cc1.Cl
IC50 (FL5.12 [1]): 12.9 µM
Activity (FL5.12 [2]): 3%
Activity (FL5.12 [3]): -8%
Activity (FL5.12 [4]): inactive
Activity (FL5.12 [5]): inactive
Activity (FL5.12 [7]): inactive

SMILES: Cc1nc(CCCCCCCc2ccc([C@H]3CCN[C@@H]3CO)cc2)co1.Cl
IC50 (FL5.12 [1]): 8.4 µM
Activity (FL5.12 [8]): 5%
Activity (FL5.12 [2]): 33%
Activity (FL5.12 [3]): 61%
Activity (FL5.12 [4]): inactive
Activity (FL5.12 [5]): inactive

SMILES: CCCCCCCCc1ccc(C(=O)[C@H]2C[C@H](OP(=O)(O)O)CN2)cc1.Cl
IC50 (FL5.12 [1]): 12.8 µM
Activity (FL5.12 [2]): -9%
Activity (FL5.12 [3]): 0%
Activity (FL5.12 [4]): inactive
Activity (FL5.12 [5]): inactive
Activity (FL5.12 [7]): inactive

SMILES: CCCCCCCCc1ccc(C(=O)[C@H]2C[C@H](O)CN2)cc1.Cl
IC50 (FL5.12 [1]): 15.3 µM
Activity (FL5.12 [8]): 12%
Activity (FL5.12 [2]): 51%
Activity (FL5.12 [3]): 41%
Activity (FL5.12 [4]): Active
Activity (FL5.12 [5]): Active
Activity (FL5.12 [7]): inactive

inhibition [6]: inactive
SMILES: CCCCCCCCc1ccc(CC(O)[C@H]2C[C@H](O)CN2)cc1.Cl (stereo not given in full)
IC50 (FL5.12 [1]): 1.8 µM
Activity (FL5.12 [8]): 9%
Activity (FL5.12 [2]): 62%
Activity (FL5.12 [5]): Active
Activity (FL5.12 [7]): inactive

inhibition [9]: inactive
SMILES: CCCCCCCCc1ccc(C(=O)C[C@H]2C[C@H](CO)CN2)cc1.Cl
IC50 (FL5.12 [1]): 2 µM
Activity (FL5.12 [8]): 44%
Activity (FL5.12 [2]): 60%
Activity (FL5.12 [5]): Active
Activity (FL5.12 [7]): Active

SMILES: Cc1nc(/C=C/CCCCCc2ccc([C@H]3CCN[C@@H]3CO)cc2)co1.Cl
IC50 (FL5.12 [1]): 10.2 µM
Activity (FL5.12 [8]): 5%
Activity (FL5.12 [2]): 18%
Activity (FL5.12 [3]): 61%
Activity (FL5.12 [4]): inactive
Activity (FL5.12 [5]): inactive

inhibition [6]: inactive
SMILES: CCCCCCCCc1ccc(CC(=O)[C@H]2C[C@H](OP(=O)(O)O)CN2)cc1.Cl
IC50 (FL5.12 [1]): 25.3 µM
Activity (FL5.12 [2]): 5%
Activity (FL5.12 [3]): 8%
Activity (FL5.12 [4]): inactive
Activity (FL5.12 [5]): inactive

SMILES: CCCCCCCCc1ccc([C@H]2CCN[C@@H]2CO)cc1
IC50 (FL5.12 [1]): 2.1 µM
Activity (FL5.12 [8]): 41%
Activity (FL5.12 [2]): 66%
Activity (FL5.12 [5]): Active
Activity (FL5.12 [7]): Active

SMILES: CCCCCCCCc1ccc(C(=O)C[C@@H]2C[C@@H](O)CN2)cc1.Cl
IC50 (FL5.12 [1]): 2.1 µM
Activity (FL5.12 [8]): 22%
Activity (FL5.12 [2]): 46%
Activity (FL5.12 [5]): Active
Activity (FL5.12 [7]): Active

inhibition [6]: inactive
SMILES: CCCCCCCCc1ccc(CC(O)[C@@H]2C[C@@H](O)CN2)cc1.Cl (stereo not given in full)
IC50 (FL5.12 [1]): 3 µM
Activity (FL5.12 [8]): 19%
Activity (FL5.12 [2]): 62%
Activity (FL5.12 [5]): Active
Activity (FL5.12 [7]): Active

SMILES: Cl.OC[C@H]1NCC[C@@H]1c1ccc(CCCOCc2ccccc2)cc1
IC50 (FL5.12 [1]): 10.9 µM
Activity (FL5.12 [8]): 11%
Activity (FL5.12 [2]): 14%
Activity (FL5.12 [3]): 51%
Activity (FL5.12 [4]): inactive
Activity (FL5.12 [5]): inactive

SMILES: CCCCCCCCc1ccc(C(=O)[C@H]2C[C@H](CO)CN2)cc1.Cl
IC50 (FL5.12 [1]): 19.6 µM
Activity (FL5.12 [8]): 0%
Activity (FL5.12 [2]): 19%
Activity (FL5.12 [3]): 61%
Activity (FL5.12 [4]): Active
Activity (FL5.12 [5]): inactive
Activity (FL5.12 [7]): inactive

SMILES: O=C(CCCCCCC(=O)Nc1ccccc1)NO
Activity (FL5.12 [5]): Active

SMILES: CCCCCCCCc1ccc(CC(=O)[C@@H]2C[C@@H](O)CN2)cc1.Cl
IC50 (FL5.12 [1]): 18.6 µM
Activity (FL5.12 [8]): 13%
Activity (FL5.12 [2]): 23%
Activity (FL5.12 [3]): 59%
Activity (FL5.12 [4]): Active
Activity (FL5.12 [5]): inactive
Activity (FL5.12 [7]): inactive

SMILES: CCCCCCCCc1ccc(C(=O)C[C@@H]2CCCN2)cc1.Cl
IC50 (FL5.12 [1]): 2.5 µM
Activity (FL5.12 [8]): 28%
Activity (FL5.12 [2]): 57%
Activity (FL5.12 [5]): Active
Activity (FL5.12 [7]): Active

SMILES: CCCCCCCCc1ccc(CC(=O)[C@H]2C[C@H](O)CN2)cc1.Cl
IC50 (FL5.12 [1]): 17.1 µM
Activity (FL5.12 [8]): 11%
Activity (FL5.12 [2]): 16%
Activity (FL5.12 [3]): 54%
Activity (FL5.12 [4]): Active
Activity (FL5.12 [5]): inactive
Activity (FL5.12 [7]): inactive

SMILES: CCCCCCCCc1ccc(C(=O)[C@@H]2CCCN2)cc1.Cl
IC50 (FL5.12 [1]): > 40 µM
Activity (FL5.12 [8]): -21%
Activity (FL5.12 [2]): -4%
Activity (FL5.12 [3]): 33%
Activity (FL5.12 [4]): Active
Activity (FL5.12 [5]): inactive
Activity (FL5.12 [7]): inactive

SMILES: CCCCCCCCc1ccc(CCC(N)(CO)CO)cc1 [FINGOLIMOD]
IC50 (FL5.12 [1]): 2.1 µM
Activity (FL5.12 [8]): 30%
Activity (FL5.12 [2]): 63%
Activity (FL5.12 [5]): Active
Activity (FL5.12 [7]): Active

SMILES: CCCCCCCCc1ccc(CC[C@@H]2CCCN2)cc1.Cl
IC50 (FL5.12 [1]): 2.8 µM
Activity (FL5.12 [8]): 41%
Activity (FL5.12 [2]): 63%
Activity (FL5.12 [5]): Active
Activity (FL5.12 [7]): Active

SMILES: CCCCCCCCc1ccc(C[C@@H]2C[C@@H](O)CN2)cc1
IC50 (FL5.12 [1]): 2.2 µM
Activity (FL5.12 [8]): 40%
Activity (FL5.12 [2]): 63%
Activity (FL5.12 [5]): Active
Activity (FL5.12 [7]): Active

SMILES: CCCCCCCCc1ccc(C(=O)CC[C@@H]2C[C@@H](O)CN2)cc1.Cl
IC50 (FL5.12 [1]): 2.1 µM
Activity (FL5.12 [8]): 15%
Activity (FL5.12 [2]): 52%
Activity (FL5.12 [5]): Active
Activity (FL5.12 [7]): Active

SMILES: CCCCCCCCc1ccc([C@@H]2CC[C@H]3C[C@H](CO)CN32)cc1.Cl
IC50 (FL5.12 [1]): 12.2 µM
Activity (FL5.12 [8]): 0%
Activity (FL5.12 [2]): 32%
Activity (FL5.12 [3]): 68%
Activity (FL5.12 [4]): Active
Activity (FL5.12 [5]): inactive
Activity (FL5.12 [7]): inactive

SMILES: CCCCCCCCc1ccc(C(=O)CC[C@H]2C[C@H](CO)CN2)cc1.Cl
IC50 (FL5.12 [1]): 4 µM
Activity (FL5.12 [8]): 8%
Activity (FL5.12 [2]): 46%
Activity (FL5.12 [5]): Active
Activity (FL5.12 [7]): inactive

SMILES: CCCCCCCCc1ccc(C(=O)[C@@H]2C[C@@H](O)CN2)cc1.Cl
IC50 (FL5.12 [1]): 28.1 µM
Activity (FL5.12 [8]): 2%
Activity (FL5.12 [2]): 9%
Activity (FL5.12 [3]): 48%
Activity (FL5.12 [4]): Active
Activity (FL5.12 [7]): inactive

SMILES: CC(=O)CCCCCCc1ccc([C@H]2CCN[C@@H]2CO)cc1.Cl
IC50 (FL5.12 [1]): 15.1 µM
Activity (FL5.12 [8]): -15%
Activity (FL5.12 [2]): -8%
Activity (FL5.12 [3]): 23%
Activity (FL5.12 [4]): inactive
Activity (FL5.12 [5]): inactive

SMILES: CCCCCCCCc1ccc(C(C[C@@H]2CCCN2)OC)cc1.Cl (stereo not given in full)
IC50 (FL5.12 [1]): 3 µM
Activity (FL5.12 [8]): 16%
Activity (FL5.12 [2]): 58%
Activity (FL5.12 [5]): Active
Activity (FL5.12 [7]): inactive
